Experimental data: ChEMBL document CHEMBL1127048, “A potent new class of kappa-receptor agonist: 4-substituted 1-(arylacetyl)-2-[(dialkylamino)methyl]piperazines” (J Med Chem, 1993); call rule not given here

How the values were obtained:
Mus musculus [1] = assay: In vivo antinociceptive activity was determined using mouse acetylcholine induced abdominal constriction test following subcutaneous administration; range (0.002-0.007); type: functional; settings: Abdomen, sc
Outline: (§1)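 Mice given compound by subcutaneous injection, then challenged with acetylcholine to induce abdominal constrictions. Antinociceptive ED50 determined in mg/kg sc, with a bracketed range reported alongside.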

Mus musculus [2] = assay: In vivo antinociceptive activity was determined using mouse acetylcholine induced abdominal constriction test following subcutaneous administration; range (0.20-1.09); type: functional; settings: Abdomen, sc; outline: as §1
Mus musculus [3] = assay: In vivo antinociceptive activity was determined using mouse acetylcholine induced abdominal constriction test following subcutaneous administration; range (0.0003-0.002); type: functional; settings: Abdomen, sc; outline: as §1
[4] = In vitro agonist activity at kappa opioid receptor in rabbit vas deferens.
Mus musculus [5] = assay: In vivo antinociceptive activity was determined using mouse acetylcholine induced abdominal constriction test following subcutaneous administration; type: functional; settings: Abdomen, sc; outline: as §1
Mus musculus [6] = assay: In vivo antinociceptive activity was determined using mouse acetylcholine induced abdominal constriction test following subcutaneous administration; range (0.012-0.032); type: functional; settings: Abdomen, sc; outline: as §1
Mus musculus [7] = assay: In vivo antinociceptive activity was determined using mouse acetylcholine induced abdominal constriction test following subcutaneous administration; range (0.007-0.018); type: functional; settings: Abdomen, sc; outline: as §1
Mus musculus [8] = assay: In vivo antinociceptive activity was determined using mouse acetylcholine induced abdominal constriction test following subcutaneous administration; range (0.12-0.48); type: functional; settings: Abdomen, sc; outline: as §1
Mus musculus [9] = assay: In vivo antinociceptive activity was determined using mouse acetylcholine induced abdominal constriction test following subcutaneous administration; range (0.000033-0.000241); type: functional; settings: Abdomen, sc; outline: as §1
Mus musculus [10] = assay: In vivo antinociceptive activity was determined using mouse acetylcholine induced abdominal constriction test following subcutaneous administration; range (0.024-0.066); type: functional; settings: Abdomen, sc; outline: as §1
Mus musculus [11] = assay: In vivo antinociceptive activity was determined using mouse acetylcholine induced abdominal constriction test following subcutaneous administration; range (0.00012-0.00045); type: functional; settings: Abdomen, sc; outline: as §1
[12] = target: Kappa-type opioid receptor (Homo sapiens) (UniProt P41145); settings: Oryctolagus cuniculus; Vas deferens
Mu-type opioid receptor = Mu-type opioid receptor (Rattus norvegicus, UniProt P33535); assay: In vitro inhibitory activity against mu specific tissue of rat vas deferens; type: functional, tissue-based
Rattus norvegicus [13] = assay: In vivo antinociceptive activity was determined using rat paw pressure test following subcutaneous administration; range (0.00058-0.0014); type: functional; settings: sc
Mus musculus [14] = assay: In vivo antinociceptive activity was determined using mouse acetylcholine induced abdominal constriction test following subcutaneous administration; range (0.00027-0.00086); type: functional; settings: Abdomen, sc; outline: as §1
Mus musculus [15] = assay: In vivo antinociceptive activity was determined using mouse acetylcholine induced abdominal constriction test following oral administration; range (0.005-0.035); type: functional; settings: Abdomen
Mus musculus [16] = assay: In vivo antinociceptive activity was determined using mouse acetylcholine induced abdominal constriction test following subcutaneous administration; range (0.059-0.173); type: functional; settings: Abdomen, sc; outline: as §1
Mus musculus [17] = assay: In vivo antinociceptive activity was determined using mouse acetylcholine induced abdominal constriction test following subcutaneous administration; range (0.01-0.02); type: functional; settings: Abdomen, sc; outline: as §1
Mus musculus [18] = assay: In vivo antinociceptive activity was determined using mouse acetylcholine induced abdominal constriction test following subcutaneous administration; range (0.04-0.15); type: functional; settings: Abdomen, sc; outline: as §1
Rattus norvegicus [19] = organism: Rattus norvegicus; assay: Agonistic/Antagonistic activity in rat vas deferens (RVD) at 10e-5 M; not active; type: functional
Mus musculus [20] = assay: In vivo antinociceptive activity was determined using mouse acetylcholine induced abdominal constriction test following subcutaneous administration; range (0.03-0.08); type: functional; settings: Abdomen, sc; outline: as §1
Mus musculus [21] = assay: In vivo antinociceptive activity was determined using mouse acetylcholine induced abdominal constriction test following subcutaneous administration; range (0.015-0.037); type: functional; settings: Abdomen, sc; outline: as §1

Kappa-type opioid receptor (Homo sapiens), sequence (P41145 whole entry): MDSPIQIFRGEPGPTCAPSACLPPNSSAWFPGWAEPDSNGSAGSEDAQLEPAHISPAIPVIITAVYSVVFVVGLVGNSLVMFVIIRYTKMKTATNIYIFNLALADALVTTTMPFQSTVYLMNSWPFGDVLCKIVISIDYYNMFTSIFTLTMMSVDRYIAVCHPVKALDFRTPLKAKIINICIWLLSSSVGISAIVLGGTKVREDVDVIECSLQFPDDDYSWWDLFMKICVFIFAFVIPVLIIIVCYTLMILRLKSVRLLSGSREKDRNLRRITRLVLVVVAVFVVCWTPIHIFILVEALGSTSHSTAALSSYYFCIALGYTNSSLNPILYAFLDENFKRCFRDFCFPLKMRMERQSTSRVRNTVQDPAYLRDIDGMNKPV
Mu-type opioid receptor, sequence (P33535 whole entry): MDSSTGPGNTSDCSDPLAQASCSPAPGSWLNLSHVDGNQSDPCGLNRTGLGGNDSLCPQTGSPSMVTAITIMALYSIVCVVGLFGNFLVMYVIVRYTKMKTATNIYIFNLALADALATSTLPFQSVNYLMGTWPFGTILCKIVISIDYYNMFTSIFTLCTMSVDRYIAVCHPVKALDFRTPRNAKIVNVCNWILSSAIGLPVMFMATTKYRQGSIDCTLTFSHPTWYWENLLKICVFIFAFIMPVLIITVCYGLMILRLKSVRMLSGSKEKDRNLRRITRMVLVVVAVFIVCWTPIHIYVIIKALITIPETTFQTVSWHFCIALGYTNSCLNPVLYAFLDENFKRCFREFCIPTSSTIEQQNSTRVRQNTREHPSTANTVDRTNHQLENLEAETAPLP

SMILES: COC(=O)/C=C1/CCN(CC2CN(C(=O)OC)CCN2C(=O)Cc2ccc(Cl)c(Cl)c2)C1 (stereo not drawn)
- ED50 (Mus musculus [1]): 4 µg/kg

SMILES: CCCC(=O)N1CCN(C(=O)Cc2ccc(Cl)c(Cl)c2)C(CN2CCCC2)C1 (stereo not drawn)
- ED50 (Mus musculus [2]): 410 µg/kg

SMILES: O=C(Cc1ccc(Cl)c(Cl)c1)N1CCC2(CC1CN1CCCC1)OCCO2 (stereo not drawn)
- ED50 (Mus musculus [3]): 1 µg/kg
- IC50 [4]: 0.1 nM

SMILES: CN1CC[C@]23c4c5ccc(O)c4O[C@H]2[C@@H](O)C=C[C@H]3[C@H]1C5 [MORPHINE]
- ED50 (Mus musculus [5]): 470 µg/kg

SMILES: C=CC(=O)N1CCN(C(=O)Cc2ccc(Cl)c(Cl)c2)C(CN2CCCC2)C1 (stereo not drawn)
- ED50 (Mus musculus [6]): 20 µg/kg

SMILES: CCCOC(=O)N1CCN(C(=O)Cc2ccc(Cl)c(Cl)c2)C(CN2CCCC2)C1 (stereo not drawn)
- ED50 (Mus musculus [5]): 680 µg/kg

SMILES: CCOC(=O)N1CCN(C(=O)Cc2ccc(Cl)c(Cl)c2)C(CN2CCCC2)C1 (stereo not drawn)
- ED50 (Mus musculus [7]): 10 µg/kg

SMILES: O=CN1CCN(C(=O)Cc2ccc(Cl)c(Cl)c2)C(CN2CCCC2)C1 (stereo not drawn)
- ED50 (Mus musculus [8]): 230 µg/kg

SMILES: COC(=O)N1CCN(C(=O)Cc2ccc(Cl)c(Cl)c2)C(CN2CC=CCC2)C1 (stereo not drawn)
- ED50 (Mus musculus [9]): 0.096 µg/kg

SMILES: COC(=O)N1CCN(C(=O)Cc2ccc(Cl)c(Cl)c2)C(CN2CCC(O)C2)C1 (stereo not drawn)
- ED50 (Mus musculus [10]): 44 µg/kg

SMILES: COC(=O)N1CCN(C(=O)Cc2ccc(Cl)c(Cl)c2)C(CN2CCCC2)C1 (stereo not drawn)
- ED50 (Mus musculus [11]): 0.25 µg/kg
- pKB [12]: 7.7
- IC50 (Mu-type opioid receptor): > 10000 nM
- ED50 (Rattus norvegicus [13]): 0.93 µg/kg
- ED50 (Mus musculus [14]): 0.52 µg/kg
- ED50 (Mus musculus [15]): 12 µg/kg

SMILES: COC(=O)/C=C1\CCN(CC2CN(C(=O)OC)CCN2C(=O)Cc2ccc(Cl)c(Cl)c2)C1 (stereo not drawn)
- ED50 (Mus musculus [16]): 100 µg/kg

SMILES: COC(=O)N1CCN(C(=O)Cc2ccc(Cl)c(Cl)c2)C(CN(C)C)C1 (stereo not drawn)
- ED50 (Mus musculus [17]): 16 µg/kg

SMILES: CC(=O)N1CCN(C(=O)Cc2ccc(Cl)c(Cl)c2)C(CN2CCCC2)C1 (stereo not drawn)
- ED50 (Mus musculus [18]): 80 µg/kg
- IC50 (Rattus norvegicus [19]): Not Active

SMILES: CCC(=O)N1CCN(C(=O)Cc2ccc(Cl)c(Cl)c2)C(CN2CCCC2)C1 (stereo not drawn)
- ED50 (Mus musculus [20]): 50 µg/kg

SMILES: COC(=O)N1CCN(C(=O)Cc2ccc(Cl)c(Cl)c2)C(CN2CCC(=O)C2)C1 (stereo not drawn)
- ED50 (Mus musculus [21]): 23 µg/kg
